This is an account of results in ChEMBL document CHEMBL1148372 (J Med Chem, 2004).

One may read the EC50 as the midpoint of the concentration-response curve. Low values mean greater potency, high ones weaker potency. The term Ki denotes a measure of affinity in units of concentration, obtained from inhibition or displacement. Read a low Ki as tighter binding.

The target of assay [1] is T1, D(4) dopamine receptor (Rattus norvegicus, UniProt P30729).
T1 sequence (P30729 whole entry): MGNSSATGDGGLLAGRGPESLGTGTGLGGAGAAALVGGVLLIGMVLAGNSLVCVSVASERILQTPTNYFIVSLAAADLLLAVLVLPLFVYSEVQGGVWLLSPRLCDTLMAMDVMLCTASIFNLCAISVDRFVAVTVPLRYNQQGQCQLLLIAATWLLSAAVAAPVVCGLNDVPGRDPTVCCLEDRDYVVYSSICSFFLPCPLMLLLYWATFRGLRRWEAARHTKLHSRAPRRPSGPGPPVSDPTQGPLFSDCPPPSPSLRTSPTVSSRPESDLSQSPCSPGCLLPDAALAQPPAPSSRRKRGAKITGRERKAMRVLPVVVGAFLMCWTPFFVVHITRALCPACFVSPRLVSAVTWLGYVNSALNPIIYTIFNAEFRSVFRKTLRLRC
Put plainly: In vitro effective concentration tested on HEK293 cells co-transfected with rat Dopamine receptor D4 using FLIPR assay. It counts as cell-based.

Assay [2] has as its system Rattus norvegicus. Put plainly: In vivo maximal effective dose tested in rats for erection 60 min after subcutaneous administration. The assay is classed as functional. In outline:
(§1)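 Conscious male Wistar rats, adapted 60 min to a dim red-lit room, tested between 9:00 a.m. and 3:00 p.m. Dosed subcutaneously, then caged singly and observed directly for 60 min. Percent incidence is the share of animals with one or more erections; 8–30 animals per group. Maximally effective dose is the dose giving peak incidence, with significance versus control.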

The target of assay [3] is D(2) dopamine receptor (Rattus norvegicus) (UniProt P61169). Kind of assay: In vitro efficacy tested on rat Dopamine receptor D2 were co-expressed with GRqo5 in HEK293 cells using FLIPR assay (Efficacy relative to 10 uM dopamine). The assay is classed as cell-based.
Assay [4] concerns the target T2, D(2) dopamine receptor (Homo sapiens, UniProt P14416). Kind of assay: Binding affinity towards human Dopamine receptor D2.
In assay [5] the target is T2, D(2) dopamine receptor. Put plainly: In vitro effective concentration tested on HEK293 cells co-transfected with human Dopamine receptor D2 using FLIPR assay; Not an agonist up to 10 uM. The assay is classed as functional, cell-based.
The target in the next assay is D(3) dopamine receptor (Homo sapiens, UniProt P35462). Kind of assay: Binding affinity towards human Dopamine receptor D3.
In assay [6] the target is T3, Adrenergic receptor alpha-2 (Homo sapiens, UniProt P08913+P18825+P18089).
T3 sequence (P08913 whole entry): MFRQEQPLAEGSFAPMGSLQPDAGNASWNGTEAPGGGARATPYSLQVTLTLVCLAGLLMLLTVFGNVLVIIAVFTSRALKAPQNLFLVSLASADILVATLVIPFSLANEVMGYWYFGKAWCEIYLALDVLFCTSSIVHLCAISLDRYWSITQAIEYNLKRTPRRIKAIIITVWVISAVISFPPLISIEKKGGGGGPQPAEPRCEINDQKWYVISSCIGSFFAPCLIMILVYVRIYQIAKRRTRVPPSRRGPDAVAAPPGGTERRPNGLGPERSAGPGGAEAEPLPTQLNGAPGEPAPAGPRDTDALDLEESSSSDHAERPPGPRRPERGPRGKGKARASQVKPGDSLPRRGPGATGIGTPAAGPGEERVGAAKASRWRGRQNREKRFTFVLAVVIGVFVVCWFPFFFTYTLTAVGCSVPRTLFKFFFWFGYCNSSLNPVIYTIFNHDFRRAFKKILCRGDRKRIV
T3 sequence (P18825 whole entry): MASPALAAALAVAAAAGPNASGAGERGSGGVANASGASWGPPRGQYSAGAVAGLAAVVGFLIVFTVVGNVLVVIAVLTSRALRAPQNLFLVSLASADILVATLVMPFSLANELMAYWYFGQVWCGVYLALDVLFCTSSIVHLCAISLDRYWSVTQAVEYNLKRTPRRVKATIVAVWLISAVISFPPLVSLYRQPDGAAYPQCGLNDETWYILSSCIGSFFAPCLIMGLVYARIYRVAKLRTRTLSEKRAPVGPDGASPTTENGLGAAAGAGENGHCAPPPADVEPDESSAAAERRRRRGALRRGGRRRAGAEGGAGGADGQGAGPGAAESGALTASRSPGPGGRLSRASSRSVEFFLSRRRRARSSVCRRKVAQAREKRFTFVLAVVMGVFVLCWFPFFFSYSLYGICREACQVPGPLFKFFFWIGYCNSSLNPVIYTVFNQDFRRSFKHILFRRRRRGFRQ
T3 sequence (P18089 whole entry): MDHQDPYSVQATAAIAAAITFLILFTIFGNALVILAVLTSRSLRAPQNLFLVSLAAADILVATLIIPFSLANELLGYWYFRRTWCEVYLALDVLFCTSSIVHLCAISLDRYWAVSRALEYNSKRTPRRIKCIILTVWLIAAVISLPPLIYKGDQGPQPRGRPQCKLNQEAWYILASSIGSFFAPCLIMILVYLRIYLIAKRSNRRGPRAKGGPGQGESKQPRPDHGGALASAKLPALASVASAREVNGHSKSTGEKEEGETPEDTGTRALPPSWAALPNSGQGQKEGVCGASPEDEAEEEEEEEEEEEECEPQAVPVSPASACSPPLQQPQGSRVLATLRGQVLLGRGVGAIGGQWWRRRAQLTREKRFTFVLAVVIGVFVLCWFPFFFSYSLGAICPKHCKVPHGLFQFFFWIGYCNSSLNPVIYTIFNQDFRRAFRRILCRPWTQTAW
Put plainly: Binding affinity towards human alpha-2 adrenergic receptor. The assay is classed as protein assay.

Assay [7] deals with Rattus norvegicus. Put plainly: In vivo maximal penile erection in rats 60 min after subcutaneous administration. It counts as functional. In outline:
as §1

The target in assay [8] is T4, D(2) dopamine receptor (Rattus norvegicus, UniProt P61169). Kind of assay: In vitro effective concentration tested on HEK293 cells co-transfected with rat Dopamine receptor D2 using FLIPR assay. The assay is classed as cell-based.
Assay [9] deals with Kappa-type opioid receptor (Homo sapiens, UniProt P41145). Put plainly: Binding affinity towards human Opioid receptor kappa 1.
The target of assay [10] is T5, D(4) dopamine receptor (Homo sapiens, UniProt P21917).
T5 sequence (P21917 whole entry): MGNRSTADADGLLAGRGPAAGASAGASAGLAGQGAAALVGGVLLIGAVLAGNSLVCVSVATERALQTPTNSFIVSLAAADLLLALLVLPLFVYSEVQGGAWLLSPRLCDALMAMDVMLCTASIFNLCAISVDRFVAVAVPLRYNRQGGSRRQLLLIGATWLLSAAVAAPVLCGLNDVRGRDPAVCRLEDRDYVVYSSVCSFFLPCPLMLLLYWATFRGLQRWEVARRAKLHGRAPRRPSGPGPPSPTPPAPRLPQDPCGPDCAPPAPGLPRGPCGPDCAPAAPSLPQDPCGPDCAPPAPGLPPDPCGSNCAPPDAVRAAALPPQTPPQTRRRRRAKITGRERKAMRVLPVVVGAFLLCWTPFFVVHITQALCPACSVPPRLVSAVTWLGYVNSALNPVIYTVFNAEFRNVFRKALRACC
Put plainly: Binding affinity towards human D4.4 receptor. In outline:
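Membranes from HEK-293 cells transfected with human D4.4 receptor, stored at -80 °C. Filtration through glass microfiber filters, three cold Tris washes, scintillation counting; Ki derived.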

For assay [11], the target named is T6, 5-hydroxytryptamine receptor 1A (Homo sapiens, UniProt P08908).
T6 sequence (P08908 whole entry): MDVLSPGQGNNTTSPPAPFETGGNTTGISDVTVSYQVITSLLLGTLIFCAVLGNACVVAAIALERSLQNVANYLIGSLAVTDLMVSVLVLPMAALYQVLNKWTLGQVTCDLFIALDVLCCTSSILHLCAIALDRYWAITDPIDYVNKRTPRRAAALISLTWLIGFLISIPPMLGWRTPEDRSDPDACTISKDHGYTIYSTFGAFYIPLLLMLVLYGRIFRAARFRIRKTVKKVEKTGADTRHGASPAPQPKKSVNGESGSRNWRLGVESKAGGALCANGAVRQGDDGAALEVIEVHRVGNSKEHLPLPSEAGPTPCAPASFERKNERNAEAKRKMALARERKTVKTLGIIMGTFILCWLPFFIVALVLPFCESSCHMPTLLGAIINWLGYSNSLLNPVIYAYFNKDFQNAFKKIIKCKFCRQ
Kind of assay: Binding affinity towards human 5-hydroxytryptamine 1A receptor.

Assay [12] addresses T4, D(2) dopamine receptor. Kind of assay: In vitro effective concentration tested on HEK293 cells co-transfected with rat Dopamine receptor D2 using FLIPR assay; Not an agonist up to 10 uM. It counts as functional, cell-based.
Assay [13] addresses T2, D(2) dopamine receptor. Kind of assay: In vitro binding affinity tested on human Dopamine receptor D2 (long) using [3H]spiperon as a radioligand.
In assay [14] the target is T2, D(2) dopamine receptor. Put plainly: In vitro binding affinity tested on human Dopamine receptor D2 using [3H]spiperon as a radioligand.
Assay [15] addresses T6, 5-hydroxytryptamine receptor 1A. Kind of assay: In vitro binding affinity tested on human 5-hydroxytryptamine 1A receptor.
Assay [16] has as its target T7, D(4) dopamine receptor (Homo sapiens) (UniProt P21917).
T7 sequence (whole entry): T5 sequence (P21917 whole entry)
Kind of assay: In vitro efficacy tested on human Dopamine receptor D4.4 were co-expressed with GRqo5 in HEK293 cells using FLIPR assay (Efficacy relative to 10 uM dopamine). The assay is classed as cell-based. The method, boiled down: (§2)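 HEK293 cells coexpressing human D4.4 receptor and Gαqo5, plated at 20 000 cells/well and grown 2 days. Loaded 1 h at 23 °C with 4 µM Fluo-4 plus 0.04% Pluronic F-127 in DPBS, washed four times. Compound added, fluorescence read over 3 min.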

Assay [17] has as its target T2, D(2) dopamine receptor. Kind of assay: In vitro binding affinity tested on human Dopamine receptor D2 (short) using [3H]spiperone as a radioligand.
In assay [18] the target is T5, D(4) dopamine receptor. Put plainly: In vitro EC50 tested on HEK293 cells co-transfected with human Dopamine receptor D4.4 using FLIPR assay. The assay is classed as cell-based. The method, boiled down: as §2
The nature of assay [19]: Binding affinity tested against D4.2 receptor in Chinese hamster ovary cell line (CHO cells) using [3H]spiperone as a radioligand. The assay is classed as cell-based, Cricetulus griseus.
In assay [20] the target is D(2) dopamine receptor (Rattus norvegicus) (UniProt P61169). Kind of assay: In vitro efficacy tested on ferret Dopamine receptor D2 were co-expressed with GRqo5 in HEK293 cells using FLIPR assay (Efficacy relative to 10 uM dopamine). It counts as functional, cell-based. The method, boiled down:
(§3)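 HEK cells co-transfected with the target receptor plus Gαqo5. […] Compounds were tested up to 10 µM. Untransfected cells served as a control.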

Assay [21] has the same target. Kind of assay: In vitro efficacy tested on rat Dopamine receptor D2 were coexpressed with GRqo5 in HEK293 cells using FLIPR assay (Efficacy relative to 10 uM dopamine). The assay is classed as functional, cell-based. In outline: as §3
The target of assay [22] is T5, D(4) dopamine receptor. Kind of assay: In vitro effective concentration tested on HEK293 cells co-transfected with human Dopamine receptor D4 using FLIPR assay; Not an agonist up to 10 uM. The assay is classed as functional, cell-based. In outline:
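Human D4.4 receptor co-expressed with Gαqo5 in HEK293 cells, plated at 20 000 cells/well and grown 2 days. Loaded with 4 µM Fluo-4 and 0.04% Pluronic F-127 in DPBS with glucose and pyruvate for 1 h at 23 °C, then washed. Compound added and fluorescence read over 3 min on FLIPR. […] EC50 is the concentration giving half-maximal response.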

The target of assay [23] is T2, D(2) dopamine receptor. Kind of assay: In vitro efficacy tested on human Dopamine receptor D2 were co-expressed with GRqo5 in HEK293 cells using FLIPR assay (Efficacy relative to 10 uM dopamine). The assay is classed as functional, cell-based.
In assay [24] the target is T1, D(4) dopamine receptor. Put plainly: In vitro effective concentration tested on HEK293 cells co-transfected with rat Dopamine receptor D4 using FLIPR assay; Not an agonist up to 10 uM. The assay is classed as functional, cell-based. The method, boiled down:
as §3

Molecules are shown by their SMILES. Values joined by “and” are separate entries in the source; they are usually repeats but may differ in a detail not shown here. Equal entries are not always repeated. A value given as a limit tells only on which side of the number the result lay.

D(2) dopamine receptor (Rattus norvegicus), sequence (P61169 whole entry): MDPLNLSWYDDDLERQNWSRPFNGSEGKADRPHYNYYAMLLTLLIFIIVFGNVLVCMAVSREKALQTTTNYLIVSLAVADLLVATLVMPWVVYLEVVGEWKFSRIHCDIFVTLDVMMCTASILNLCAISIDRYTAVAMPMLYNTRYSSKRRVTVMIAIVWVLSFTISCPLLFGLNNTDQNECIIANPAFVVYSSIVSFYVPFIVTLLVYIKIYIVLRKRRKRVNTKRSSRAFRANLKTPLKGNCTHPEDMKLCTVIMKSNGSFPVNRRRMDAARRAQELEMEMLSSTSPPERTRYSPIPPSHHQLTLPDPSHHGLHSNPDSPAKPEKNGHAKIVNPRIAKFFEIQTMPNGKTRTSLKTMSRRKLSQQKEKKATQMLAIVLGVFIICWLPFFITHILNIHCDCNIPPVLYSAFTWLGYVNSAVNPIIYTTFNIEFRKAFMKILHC
T2 sequence (P14416 whole entry): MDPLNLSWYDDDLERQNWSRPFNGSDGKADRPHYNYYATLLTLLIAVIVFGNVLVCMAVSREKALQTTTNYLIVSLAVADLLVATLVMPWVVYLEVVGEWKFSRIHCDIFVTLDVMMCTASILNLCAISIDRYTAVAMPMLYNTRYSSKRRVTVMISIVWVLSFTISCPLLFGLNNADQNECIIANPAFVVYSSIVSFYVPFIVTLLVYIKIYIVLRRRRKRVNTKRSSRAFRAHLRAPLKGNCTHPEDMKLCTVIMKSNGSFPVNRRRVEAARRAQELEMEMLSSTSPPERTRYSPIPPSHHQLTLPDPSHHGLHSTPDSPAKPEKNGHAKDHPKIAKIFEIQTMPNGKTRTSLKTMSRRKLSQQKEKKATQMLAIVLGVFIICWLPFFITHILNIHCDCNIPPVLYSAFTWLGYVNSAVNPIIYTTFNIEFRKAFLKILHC
T4 sequence (P61169 whole entry): as the sequence (P61169 whole entry) above
Kappa-type opioid receptor, sequence (P41145 whole entry): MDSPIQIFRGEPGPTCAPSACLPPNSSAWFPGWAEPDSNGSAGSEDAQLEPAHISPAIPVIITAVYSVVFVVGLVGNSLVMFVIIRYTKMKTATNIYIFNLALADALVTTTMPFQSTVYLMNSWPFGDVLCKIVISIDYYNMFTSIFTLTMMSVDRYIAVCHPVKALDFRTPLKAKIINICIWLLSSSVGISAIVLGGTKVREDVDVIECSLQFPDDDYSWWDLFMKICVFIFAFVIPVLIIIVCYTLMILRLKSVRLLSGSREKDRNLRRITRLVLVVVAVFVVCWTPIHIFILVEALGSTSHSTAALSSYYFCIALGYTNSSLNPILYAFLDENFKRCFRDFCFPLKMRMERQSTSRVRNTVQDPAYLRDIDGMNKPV
D(3) dopamine receptor, sequence (P35462 whole entry): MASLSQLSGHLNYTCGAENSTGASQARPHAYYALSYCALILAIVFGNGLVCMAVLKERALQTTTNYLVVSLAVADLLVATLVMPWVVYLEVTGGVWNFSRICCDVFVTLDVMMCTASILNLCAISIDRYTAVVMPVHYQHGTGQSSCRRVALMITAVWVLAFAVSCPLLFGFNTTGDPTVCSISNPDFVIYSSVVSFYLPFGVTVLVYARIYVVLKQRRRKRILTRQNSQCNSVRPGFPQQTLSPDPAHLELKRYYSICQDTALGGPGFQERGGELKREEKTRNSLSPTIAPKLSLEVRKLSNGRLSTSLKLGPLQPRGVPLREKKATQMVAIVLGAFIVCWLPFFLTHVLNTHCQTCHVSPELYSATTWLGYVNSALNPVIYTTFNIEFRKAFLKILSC

Consider `Fc1ccc2[nH]c(CN3CCN(c4ccccn4)CC3)cc2c1`, for which the EC50 was 0.036 µM on D(4) dopamine receptor [1], “Not Active” on D(2) dopamine receptor [5] and 0.055 µM on D(2) dopamine receptor [8]. This molecule also had an Effective dose in the assay on Rattus norvegicus [2] of 1 µM/kg. In assay [3], this molecule came in with an Efficacy of 89%. Besides, the Ki worked out at 0.12 µM on D(2) dopamine receptor [4]; 0.56 µM on D(3) dopamine receptor; 0.4 µM in assay [6]; 0.3 µM in assay [9]; 0.0036 µM on D(4) dopamine receptor [10]; 0.2 µM in assay [11]. This molecule returned an Activity in the assay with Rattus norvegicus [7] of 83%.

`c1ccc(N2CCN(Cc3nc4ccccc4[nH]3)CC2)nc1` [ABT-724]: the values for the EC50 on D(4) dopamine receptor [1], on D(2) dopamine receptor [12] and on D(2) dopamine receptor [5] were 0.0143 µM, “Not Active” and “Not Active”, respectively. In the assay on Rattus norvegicus [2], this molecule gave an Effective dose of 0.03 µM/kg. Moreover, the Ki at D(2) dopamine receptor [13] is 15 µM; at D(2) dopamine receptor [14], 0.16 µM; in assay [15], > 10 µM and 2780 µM; on D(2) dopamine receptor [17] it was 51 µM. In addition, in the assay with Rattus norvegicus [7], the Activity came to 77%. This molecule also had an Efficacy in assay [16] of 61%.

`c1ccc(N2CCN(Cc3nc4ccccc4[nH]3)CC2)cc1` displayed an Effective dose in the assay with Rattus norvegicus [2] of 0.03 µM/kg. For the same molecule, at D(4) dopamine receptor [18], a half-maximal response (EC50) required 0.0306 µM. This molecule also came in with an Activity in the assay with Rattus norvegicus [7] of 75%. For the same molecule, in [16], the Efficacy is 33%. This molecule also showed a Ki in [19] of 0.033 µM.

`CN[C@@H]1Cc2cccc3[nH]c(=O)n(c23)C1` [SUMANIROLE]: the Efficacy is 90% in assay [20], 103% in [21] and 93% at D(2) dopamine receptor [23]. The EC50 result at D(4) dopamine receptor [22] and at D(4) dopamine receptor [24] was “Not Active” throughout.
